These results are taken from ChEMBL document CHEMBL3232764, “Influence of the adamantyl moiety on the activity of biphenylacrylohydroxamic acid-based HDAC inhibitors” (Eur J Med Chem, 2014).

The structures appear in SMILES notation. Calls of active or inactive are those of the source. The calls are words filed in the database; no cut-off is given here.

In test [1] the target is T1, Histone deacetylase 8 (Homo sapiens, UniProt Q9BY41).
T1 sequence (Q9BY41 whole entry): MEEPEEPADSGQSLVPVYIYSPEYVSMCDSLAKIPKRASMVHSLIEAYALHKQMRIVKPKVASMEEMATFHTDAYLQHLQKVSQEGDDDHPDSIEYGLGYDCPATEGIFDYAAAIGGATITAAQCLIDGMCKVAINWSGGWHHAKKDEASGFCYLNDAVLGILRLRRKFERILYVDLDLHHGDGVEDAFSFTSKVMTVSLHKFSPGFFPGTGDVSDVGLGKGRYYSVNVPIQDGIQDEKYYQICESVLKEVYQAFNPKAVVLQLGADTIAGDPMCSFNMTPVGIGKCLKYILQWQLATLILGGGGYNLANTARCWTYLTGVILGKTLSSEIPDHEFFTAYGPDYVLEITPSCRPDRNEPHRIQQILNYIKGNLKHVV
Briefly: Inhibition of human HDAC8 using fluorogenic tetrapeptide RHKKAc as substrate.

For test [2], the target named is Histone deacetylase 1 (Homo sapiens, UniProt Q13547). Briefly: Inhibition of human HDAC1 using fluorogenic tetrapeptide RHKKAc as substrate.
Histone deacetylase 1, sequence (Q13547 whole entry): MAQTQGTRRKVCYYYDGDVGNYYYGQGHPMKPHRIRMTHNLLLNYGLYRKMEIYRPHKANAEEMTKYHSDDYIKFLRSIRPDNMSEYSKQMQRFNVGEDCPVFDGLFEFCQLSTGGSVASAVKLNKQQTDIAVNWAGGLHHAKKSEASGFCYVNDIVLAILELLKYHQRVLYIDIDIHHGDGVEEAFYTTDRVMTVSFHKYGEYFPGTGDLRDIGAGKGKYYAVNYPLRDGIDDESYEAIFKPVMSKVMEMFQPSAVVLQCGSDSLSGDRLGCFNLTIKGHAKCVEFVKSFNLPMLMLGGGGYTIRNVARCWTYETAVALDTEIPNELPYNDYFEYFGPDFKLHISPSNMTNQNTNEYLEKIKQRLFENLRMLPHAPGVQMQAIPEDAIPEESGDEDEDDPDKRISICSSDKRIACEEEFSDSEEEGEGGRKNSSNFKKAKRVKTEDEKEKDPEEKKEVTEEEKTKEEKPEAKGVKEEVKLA
Test [3] concerns the target T2, Histone deacetylase 7 (Homo sapiens, UniProt Q8WUI4).
T2 sequence (Q8WUI4 whole entry): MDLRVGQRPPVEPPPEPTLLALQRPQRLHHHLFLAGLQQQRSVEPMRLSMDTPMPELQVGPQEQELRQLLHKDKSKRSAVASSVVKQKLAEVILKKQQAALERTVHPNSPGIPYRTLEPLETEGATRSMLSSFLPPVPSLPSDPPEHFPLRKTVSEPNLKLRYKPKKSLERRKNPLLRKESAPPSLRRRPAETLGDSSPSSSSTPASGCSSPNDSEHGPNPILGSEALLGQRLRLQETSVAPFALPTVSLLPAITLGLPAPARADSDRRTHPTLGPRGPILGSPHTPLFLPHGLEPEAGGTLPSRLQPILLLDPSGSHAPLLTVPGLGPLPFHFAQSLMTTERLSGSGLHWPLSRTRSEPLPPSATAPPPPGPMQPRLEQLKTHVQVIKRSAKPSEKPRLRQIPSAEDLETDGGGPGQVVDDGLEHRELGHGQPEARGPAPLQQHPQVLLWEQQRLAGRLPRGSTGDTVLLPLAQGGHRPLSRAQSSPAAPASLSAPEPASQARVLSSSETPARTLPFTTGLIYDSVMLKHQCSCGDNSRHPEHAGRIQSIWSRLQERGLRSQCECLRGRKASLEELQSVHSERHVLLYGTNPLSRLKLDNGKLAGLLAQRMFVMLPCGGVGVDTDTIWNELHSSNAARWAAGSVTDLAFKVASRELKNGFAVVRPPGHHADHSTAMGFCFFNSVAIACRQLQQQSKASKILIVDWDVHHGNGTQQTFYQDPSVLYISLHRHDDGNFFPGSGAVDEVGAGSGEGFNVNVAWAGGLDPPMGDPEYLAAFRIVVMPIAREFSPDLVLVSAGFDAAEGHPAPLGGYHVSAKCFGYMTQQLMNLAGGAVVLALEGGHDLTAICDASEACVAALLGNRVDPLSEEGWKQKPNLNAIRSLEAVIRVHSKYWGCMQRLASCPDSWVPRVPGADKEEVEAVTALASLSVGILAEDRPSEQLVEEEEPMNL
Briefly: Inhibition of human HDAC7 using fluorogenic tetrapeptide RHKKAc as substrate.

For test [4], the target named is T3, Protein deacetylase HDAC6 (Homo sapiens) (UniProt Q9UBN7).
T3 sequence (whole entry): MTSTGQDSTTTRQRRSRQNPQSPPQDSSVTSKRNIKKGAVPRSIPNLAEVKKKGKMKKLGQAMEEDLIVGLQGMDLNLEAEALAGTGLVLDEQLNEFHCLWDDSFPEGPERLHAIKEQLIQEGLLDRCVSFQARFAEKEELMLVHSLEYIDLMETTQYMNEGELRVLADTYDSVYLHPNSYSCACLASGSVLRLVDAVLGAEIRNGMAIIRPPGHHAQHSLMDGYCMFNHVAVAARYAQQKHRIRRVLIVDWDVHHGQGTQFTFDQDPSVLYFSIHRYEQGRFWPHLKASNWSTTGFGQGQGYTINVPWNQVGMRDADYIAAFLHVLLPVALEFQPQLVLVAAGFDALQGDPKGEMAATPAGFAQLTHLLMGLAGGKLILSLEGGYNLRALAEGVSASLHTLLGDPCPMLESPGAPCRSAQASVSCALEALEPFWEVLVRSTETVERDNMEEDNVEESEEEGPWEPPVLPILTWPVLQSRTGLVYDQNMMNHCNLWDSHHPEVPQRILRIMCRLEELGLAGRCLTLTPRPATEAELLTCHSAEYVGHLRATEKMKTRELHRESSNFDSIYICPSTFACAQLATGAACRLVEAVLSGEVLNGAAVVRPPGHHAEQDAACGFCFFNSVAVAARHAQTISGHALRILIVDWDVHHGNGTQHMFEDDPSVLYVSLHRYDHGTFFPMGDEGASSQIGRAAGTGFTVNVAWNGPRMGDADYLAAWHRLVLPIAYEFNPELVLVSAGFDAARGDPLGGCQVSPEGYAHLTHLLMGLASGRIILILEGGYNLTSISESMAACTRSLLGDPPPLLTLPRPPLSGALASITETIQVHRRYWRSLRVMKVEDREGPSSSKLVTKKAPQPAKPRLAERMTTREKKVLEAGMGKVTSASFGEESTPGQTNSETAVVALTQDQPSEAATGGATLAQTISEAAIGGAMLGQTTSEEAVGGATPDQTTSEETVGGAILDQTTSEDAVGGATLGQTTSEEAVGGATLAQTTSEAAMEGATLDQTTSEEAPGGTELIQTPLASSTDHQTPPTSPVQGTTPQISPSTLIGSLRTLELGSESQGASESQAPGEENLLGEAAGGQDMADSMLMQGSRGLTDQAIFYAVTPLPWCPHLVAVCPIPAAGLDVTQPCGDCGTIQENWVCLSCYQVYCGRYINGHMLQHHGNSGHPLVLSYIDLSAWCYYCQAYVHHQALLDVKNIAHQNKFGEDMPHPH
As to the kind of experiment: Inhibition of HDAC6 in human IGROV1 cells assessed as increase in tubulin acetylation at IC80 after 4 to 24 hrs by Western blot analysis. It is filed as cell-based. The conditions noted are these: IGROV-1. In outline: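 Cells treated with various concentrations of HDAC inhibitors, collected, lysed and analysed by Western blotting.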
On the technique in general: In western blotting, separated proteins are transferred to a membrane and probed.

For test [5], the system named is IGROV-1. Briefly: Antiproliferative activity against human IGROV1 cells assessed as growth inhibition after 72 hrs. As to conditions: IGROV-1, 72 h. It counts as functional, cell-based. In outline:
(§1)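 Log-phase cells seeded in duplicate in 6-well plates; drug added 24 h after seeding. Cells harvested 72 h after drug exposure and counted with a cell counter. IC50 = drug concentration giving 50% reduction in cell number versus untreated control.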

A short description of test [6]: Antiproliferative activity against p53 defective cis-platinum-resistant human IGROV1/Pt1 cells assessed as growth inhibition after 72 hrs. It is filed as functional, cell-based. The conditions noted are these: IGROV-1/Pt1, 72 h. The method in brief: as §1
The nature of test [7]: cells. It is filed as functional, cell-based. The conditions noted are these: Homo sapiens, NCI-H460, 72 h.
In test [8] the target is Histone deacetylase 2 (Homo sapiens, UniProt Q92769). It counts as cell-based, HeLa.
Histone deacetylase 2, sequence (Q92769 whole entry): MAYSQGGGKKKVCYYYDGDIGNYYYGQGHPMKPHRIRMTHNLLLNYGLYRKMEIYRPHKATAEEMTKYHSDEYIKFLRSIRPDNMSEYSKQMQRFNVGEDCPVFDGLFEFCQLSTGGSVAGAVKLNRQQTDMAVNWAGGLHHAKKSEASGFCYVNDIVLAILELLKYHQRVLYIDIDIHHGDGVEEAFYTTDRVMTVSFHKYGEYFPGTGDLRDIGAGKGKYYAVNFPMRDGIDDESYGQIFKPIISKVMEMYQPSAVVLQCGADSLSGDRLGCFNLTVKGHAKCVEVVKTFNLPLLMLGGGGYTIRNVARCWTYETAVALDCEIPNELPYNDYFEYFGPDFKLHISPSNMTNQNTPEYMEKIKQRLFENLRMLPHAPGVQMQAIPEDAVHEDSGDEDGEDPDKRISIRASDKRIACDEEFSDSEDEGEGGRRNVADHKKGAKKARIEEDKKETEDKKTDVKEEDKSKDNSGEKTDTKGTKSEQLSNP

As for `COc1ccc(-c2ccc(/C=C/C=C/C(=O)NO)cc2)cc1`, the figures for the IC50 in test [1], in test [2] and in test [3] were 1.56 µM, > 100 µM and > 100 µM, respectively.

For the molecule `COc1ccc(-c2ccc(/C=C/C=C/C(=O)NO)cc2)cc1C12CC3CC(CC(C3)C1)C2`, in test [4], the result was inactive. Also, the IC50 in test [5] is 1300 nM; in test [1], 30.6 µM; in test [6], 2030 nM; in test [2], 60.1 µM; in test [7] it was 1400 nM; in test [8], > 10 µM.

The IC50 is the concentration at which inhibition is half-maximal.
